Screens (PubChem)
FID counter: counter-screen for HCV NS3 helicase inhibitors: DNA intercalator displacement; DNA fluorescent intercalator displacement, fluorescence; inhibition, % at 7.9 µM; 0.17% of 290,000 active; AID 1845; in the data active = inhibition above about 37%;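 note: higher means more ethidium bromide displaced from hairpin DNA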
HCV NS3 hel inh: HCV NS3 helicase inhibition | 0.56% of 290,000 active | inhibition, % at 10.9 µM | NS3 helicase DNA unwinding, Cy5 molecular beacon fluorescence;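 active = inhibition above the mean of all tested compounds plus 3 SD, set per campaign, cut at about 35% in these data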
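System: NS3 helicase fragment of HCV / Schedule: 1 h at 25 °C / Control set: DMSO alone as 0% and 110 µM thioflavine S as 100% / Reagent: Cy5/quencher beacon DNA duplex and ATP to start / Technique: Cy5 fluorescence / Replication: singlicate / Evaluation: % inhibition of end-to-start signal ratio versus controls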
p-CIP stab down: compounds decreasing mouse p/CIP protein stability. F442A p/CIP-EGFP cells, EGFP fluorescence, 16 h. decrease of EGFP signal, % at 10 µM. 0.01% of 290,000 active. AID 1984;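 active = EGFP signal decrease of at least 30% at 10 µM or well 3 SD below plate mean, unless failing retest; inactive = the rest, including hits failing retest or dose response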
GPR7 antag: antagonists of human GPR7 (neuropeptides B/W receptor 1); P48145; GPR7-expressing cells, fluorescence antagonist assay; inhibition, % at 4.4 µM; 1.1% of 290,000 active; AID 1861; in the data active = inhibition above about 16%, passing the limit was not always enough;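 note: cells stimulated with the agonist NPW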
core dimer inh: HCV core protein dimerization inhibition. TR-FRET GST/Flag-core106 dimerization, 1536-well. inhibition, % at 5 µM. 0.33% of 300,000 active. AID 1899;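 active = inhibition above the mean of all tested compounds plus 3 SD, set per screening campaign, cut at about 45% in these data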
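Assay system: GST-tagged and Flag-tagged HCV core protein residues 1-106 / Times: compound-protein-antibody incubation 4 h at 22.5 °C / Signal: time-resolved FRET, ex 340 nm, em 617 and 671 nm / Evaluation: % inhibition based on acceptor/donor emission ratio / Benchmarks: wells lacking GST-core106 and wells with excess unlabelled core106 / Repeats: singlicate, one well per compound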
Numbers stand for hits. Compounds with a hit are over-represented: about 1.9% of the library has one in this group of screens.

`Cc1cc(C(=O)N2CCN(Cc3ccccc3)CC2)ccc1[N+](=O)[O-]` gave FID counter inactive, HCV NS3 hel inh inactive, p-CIP stab down inactive, GPR7 antag inactive and core dimer inh inactive.
For CC(=O)NC(C)(CC(=O)c1ccccc1)c1ccccc1 (configuration not stated) the results were core dimer inh inactive.
For CCc1c(O)cc(=O)n(-c2ccccc2)c1-c1ccccc1 the results were FID counter inactive, HCV NS3 hel inh inactive, p-CIP stab down inactive, GPR7 antag inactive and core dimer inh 55.3.
Screening CC(=O)N1/C(=C/c2ccc(N(C)C)cc2)C(=O)c2ccccc21 returned FID counter inactive, HCV NS3 hel inh inactive, p-CIP stab down inactive and GPR7 antag 28.
COc1ccc(CCNC(=O)c2coc3ccccc3c2=O)cc1OC was read as FID counter inactive, HCV NS3 hel inh inactive, p-CIP stab down inactive, GPR7 antag inactive and core dimer inh inactive.
COC(=O)c1ccc(Oc2coc3cc(OCc4ccc([N+](=O)[O-])cc4)ccc3c2=O)cc1 was read as FID counter inactive, HCV NS3 hel inh inactive, p-CIP stab down inactive, GPR7 antag inactive and core dimer inh 68.
`CN(C)c1ccc(/C=C2\CCC/C(=C\c3ccccc3)C2=O)cc1` gave FID counter inactive, HCV NS3 hel inh inactive, p-CIP stab down inactive, GPR7 antag inactive and core dimer inh inactive.
Screening Clc1ccccc1C1Nc2cccc3cccc(c23)N1 returned FID counter inactive, HCV NS3 hel inh inactive, p-CIP stab down inactive, GPR7 antag inactive and core dimer inh inactive.
`CCOC(=O)C1(Cc2ccccc2C(F)(F)F)CCN(C2CCN(C(C)C)CC2)CC1` gave FID counter 45, HCV NS3 hel inh inactive, p-CIP stab down inactive, GPR7 antag inactive and core dimer inh inactive.
COc1ccc(-c2ccc(CCC(=O)O)n2NC(N)=O)cc1 was read as FID counter inactive, HCV NS3 hel inh inactive, p-CIP stab down inactive, GPR7 antag inactive and core dimer inh inactive.
For O=C(Nc1ccc(Cl)c(Cl)c1)Nc1nnc(-c2ccncc2)s1 the results were FID counter inactive, HCV NS3 hel inh inactive, p-CIP stab down inactive, GPR7 antag inactive and core dimer inh 87.4.
Cc1nn(C(C)C(=O)NCCc2cccs2)c(=O)c2nn(-c3ccccc3)c(C)c12 (configuration not stated) was read as FID counter inactive, HCV NS3 hel inh inactive, p-CIP stab down inactive, GPR7 antag inactive and core dimer inh inactive.
For COc1ccc(N2CSC3=C(C#N)C(c4cc(OC)c(OC)cc4OC)CC(=O)N3C2)c(OC)c1 (configuration not stated) the results were FID counter inactive, HCV NS3 hel inh 66.5, p-CIP stab down inactive, GPR7 antag inactive and core dimer inh inactive.
`COc1ccc(Cl)cc1N1C(=O)C2CCCN2C1c1ccc(F)c(F)c1` (configuration not stated) gave FID counter inactive, HCV NS3 hel inh inactive, p-CIP stab down inactive, GPR7 antag 16 and core dimer inh inactive.
Screening COc1ccc(NC(=O)c2c3c(nc4ccccc24)CCC3)cc1S(=O)(=O)N1CCOCC1 returned FID counter inactive, HCV NS3 hel inh inactive, p-CIP stab down inactive, GPR7 antag inactive and core dimer inh 77.8.
Screening CCN(CC(=O)Nc1c(F)cccc1F)C(=O)CCC(=O)c1ccc(C)cc1 returned core dimer inh inactive.
Screening Cc1ccc(C(=O)N/N=C/c2ccc(-c3cccc(Cl)c3)o2)cn1 returned FID counter inactive, HCV NS3 hel inh inactive, p-CIP stab down inactive, GPR7 antag inactive and core dimer inh inactive.
`N#Cc1sc2nc(-c3ccccc3)cc(-c3ccco3)c2c1N` gave FID counter inactive, HCV NS3 hel inh inactive, p-CIP stab down inactive, GPR7 antag inactive and core dimer inh 49.
For O=C1CCc2cc(NS(=O)(=O)c3cc(F)ccc3F)cc3c2N1CC3 the results were core dimer inh inactive.
`COc1cccc(CN2CC(C(=O)NCCC3=CCCCC3)CCC2=O)c1` (configuration not stated) gave FID counter inactive, HCV NS3 hel inh inactive, p-CIP stab down inactive, GPR7 antag inactive and core dimer inh inactive.
Cc1cc(C)n2nc(SCc3cc(=O)oc4cc(O)ccc34)nc2n1 was read as FID counter inactive, HCV NS3 hel inh inactive, p-CIP stab down inactive, GPR7 antag inactive and core dimer inh 73.9.
Screening COc1ccc(-n2ncc3c(NCCCN4CCOCC4)ncnc32)cc1 returned FID counter inactive, HCV NS3 hel inh inactive, p-CIP stab down inactive, GPR7 antag inactive and core dimer inh inactive.
Screening CCN(CC(=O)Nc1cc(Cl)ccc1C)C(=O)CCOc1ccc(C)cc1 returned core dimer inh inactive.
Screening CCOc1ccc(CCNC(=O)c2cccc(S(=O)(=O)N3CCCCC3)c2)cc1OCC returned core dimer inh inactive.
Screening COC(=O)CSc1ncnc2c1sc1nc(-c3ccco3)c3c(c12)CC(C)(C)OC3 returned FID counter inactive, HCV NS3 hel inh inactive, p-CIP stab down inactive, GPR7 antag inactive and core dimer inh 64.4.
`CCOC(=O)c1c(-c2ccc(-c3ccccc3)cc2)csc1NC(=O)C1C2CCC(O2)C1C(=O)O` (configuration not stated) gave FID counter inactive, HCV NS3 hel inh inactive, p-CIP stab down inactive, GPR7 antag inactive and core dimer inh 46.4.
For CCN(CCNC(=O)C1CCN(Cc2nc(-c3ccc(Cl)cc3)oc2C)CC1)c1ccccc1 the results were FID counter 44.1, HCV NS3 hel inh inactive, p-CIP stab down inactive, GPR7 antag 53.2 and core dimer inh inactive.
CCn1c(NN)nc2sc3c(c2c1=O)CCC3 was read as FID counter inactive, HCV NS3 hel inh inactive, p-CIP stab down inactive, GPR7 antag inactive and core dimer inh 55.
`CCSc1nc2c(c(=O)[nH]1)C(c1ccncc1)C(C(=O)OC(C)C)=C(C)N2` (configuration not stated) gave FID counter inactive, HCV NS3 hel inh inactive, p-CIP stab down inactive, GPR7 antag inactive and core dimer inh inactive.
`O=C(c1ccccc1)N1CCc2ccccc21` gave FID counter inactive, HCV NS3 hel inh inactive, p-CIP stab down inactive, GPR7 antag inactive and core dimer inh inactive.
`COc1ccc2cc(C#N)c(NC(C)C)nc2c1` gave FID counter inactive, HCV NS3 hel inh inactive, p-CIP stab down inactive, GPR7 antag inactive and core dimer inh inactive.
